Data set [1] relates to Mus musculus. In words: Anticonvulsant activity against strychnine-induced seizures in Albino mouse assessed as survival time at 100 mg/kg, po administered 1 hr before strychnine challenge. The data set is classed as functional.
Data set [2] relates to Mus musculus. Briefly: Anticonvulsant activity in Albino mouse assessed as protection against pentylenetetrazole-induced seizures at 100 mg/kg, ip administered 1 hr before pentylenetetrazole challenge. The settings on record: route intraperitoneal. It counts as functional. The method in brief: (§1)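 Male albino mice (25–30 g), housed in groups of 10 and acclimated ≥2 days with free food and water. Test agent suspended in water with 2% Tween 80 and given ip. PTZ 112 mg/kg ip injected 1 h later. Mice without generalized convulsions scored as protected, expressed as % protection. PD50 by log-linear regression of dose-response across 50, 100, 200 mg/kg.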

The test system of data set [3] is Mus musculus. In words: Anticonvulsant activity in Albino mouse assessed as protection against pentylenetetrazole-induced seizures at 50 mg/kg, ip administered 1 hr before pentylenetetrazole challenge. The data set is classed as functional. The settings on record: route intraperitoneal. The method in brief:
as §1

The test system of data set [4] is Mus musculus. Briefly: Anticonvulsant activity in Albino mouse assessed as protection against pentylenetetrazole-induced seizures at 200 mg/kg, ip administered 1 hr before pentylenetetrazole challenge. As to conditions: route intraperitoneal. The data set is classed as functional. The method in brief:
as §1

Data set [5] is described as follows: Dissociation constant, pKa of the compound. The data set is classed as physicochemical. The method in brief:
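Spectrophotometric pKa. Spectra of ionized and unionized forms recorded in 0.1 M HCl and 0.1 M NaOH with DMF. Absorbance read at the wavelength of maximal difference in phosphate buffer (Na2HPO4/KH2PO4, 0.15 M) with DMF at pH 7.6, 7.4, 7 and 6.8. pKa = pH + log[(Ai−A)/(A−Au)], averaged with SD.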

Data set [6] relates to Mus musculus. In words: Anticonvulsant activity in ip dosed Albino mouse assessed as protection against pentylenetetrazole-induced seizures administered 1 hr before pentylenetetrazole challenge. It counts as functional. As to conditions: read-out: PD50. The method in brief:
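PTZ model in male albino mice (25–30 g), 10 per group. Test agents suspended in water with 2% Tween 80 and given ip at graded doses (50, 100, 200 mg/kg). Pentylenetetrazole 112 mg/kg ip given 1 h later. Absence of generalized convulsions scored as protection. PD50 obtained by log-linear regression of dose–response curves.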

Data set [7] relates to Mus musculus. In words: Toxicity against Albino mouse assessed as mortality at 3200 mg/kg after 24 hrs. The data set is classed as organism-based. Further details: dose 3200 mg/kg. The settings on record: in vivo. The method in brief: (§2)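 Male albino mice (25–30 g), groups of 8. Single injected doses at equal log intervals (400, 800, 1600, 3200 mg/kg), bracketed by preliminary no-kill and LD100 doses. Deaths counted at 24 h. LD50 calculated by the Spearman–Karber method.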

Data set [8] can be described thus: Toxicity against Albino mouse assessed as mortality after 24 hrs. The settings on record: in vivo. The data set is classed as organism-based. The method in brief: as §2
For data set [9], the system named is Mus musculus. Briefly: Toxicity against Albino mouse assessed as mortality at 400 mg/kg after 24 hrs. It counts as organism-based. Also noted: dose 400 mg/kg. The settings on record: in vivo. The method in brief:
as §2

Data set [10] has as its system Mus musculus. Briefly: Anticonvulsant activity in Albino mouse assessed as protection against pentylenetetrazole-induced seizures at 30 mg/kg, ip administered 1 hr before pentylenetetrazole challenge. The data set is classed as functional. As to conditions: route intraperitoneal. The method in brief: (§3)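 Male albino mice (25–30 g), housed 10 per group and acclimated for at least 2 days. Dosed ip, suspended in water with 2% Tween 80. Pentylenetetrazole 112 mg/kg ip given 1 h later. Mice without generalized convulsions counted as protected; reported as % protection.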

The test system of data set [11] is Mus musculus. In words: Anticonvulsant activity in Albino mouse assessed as protection against pentylenetetrazole-induced seizures at 20 mg/kg, ip administered 1 hr before pentylenetetrazole challenge. It counts as functional. As to conditions: route intraperitoneal. The method in brief:
as §3

Data set [12] concerns Mus musculus. Briefly: Anticonvulsant activity in Albino mouse assessed as protection against pentylenetetrazole-induced seizures at 10 mg/kg, ip administered 1 hr before pentylenetetrazole challenge. The data set is classed as functional. As to conditions: route intraperitoneal. The method in brief: as §3

20 molecules from ChEMBL document CHEMBL1150357, “Synthesis and preliminary evaluation of some substituted coumarins as anticonvulsant agents” (Bioorg Med Chem, 2008) can be followed below.

One may read the pKa as the negative logarithm of the acid dissociation constant. Read a high pKa as a group that holds its proton tightly. As usually defined, the LD50 is the dose at which mortality reaches 50%.

Consider `CCNc1nc2ccc3oc(=O)ccc3c2s1`, for which the Survival in data set [1] is 6.26 min.

Regarding `CCOC(=O)c1s/c(=N/c2ccc3oc(=O)ccc3c2)n(C2CCCCC2)c1C`, the Activity in data set [2] amounted to 60%. The Survival in data set [1] came to 3.14 min.

For `CNc1nc2ccc3oc(=O)ccc3c2s1`, in [2], the Activity is listed as 0%.

In the case of `CCN1C(=O)/C(=C/c2ccc(Cl)cc2)S/C1=N/c1ccc2oc(=O)ccc2c1`, the Survival in data set [1] was found to be 5.18 min.

In the case of `CCn1c(-c2ccc(OC)cc2)cs/c1=N/c1ccc2oc(=O)ccc2c1`, the Activity in data set [3] was 20%; in data set [2], 60%; in data set [4], 60%. In addition, the Survival in [1] turned out to be 7.55 min. The pKa in data set [5] was determined as 7.63. Besides, the ED50 in [6] worked out at 138 mg/kg.

On to `CCNC(=S)Nc1ccc2oc(=O)ccc2c1`, for which the Activity is recorded as 20% in data set [3], 60% in data set [2] and 70% in data set [4]. In addition, the Survival in data set [1] was 3.92 min. The pKa in [5] was determined as 5.62. Besides, in data set [6], the ED50 is 125 mg/kg.

With `O=c1ccc2cc(NC(=S)NC3CCCCC3)ccc2o1`, the Activity in data set [2] was determined as 30%. Besides, the Survival in data set [1] is 5.02 min.

With `O=c1ccc2cc(NC(=S)Nc3ccc(Cl)cc3)ccc2o1`, the Activity in data set [2] came to 20%. In [1], the Survival stood at 5.33 min.

For the molecule `O=C1CS/C(=N/c2nc3ccc4oc(=O)ccc4c3s2)N1`, the Activity in data set [2] is given as 40%. For the same molecule, the Survival in data set [1] was found to be 5.44 min.

Take `CCOC(=O)c1s/c(=N/c2ccc3oc(=O)ccc3c2)n(C)c1C`: the Activity in [2] is given as 0%.

Turning to `CCOC(=O)c1s/c(=N/c2ccc3oc(=O)ccc3c2)n(CC)c1C`, the Activity result in [7] is “Toxic”; in [3] it was 30%; in data set [2] it was 80%; in data set [4], 90%; in [9] it was “Non-toxic”. In data set [8], the LD50 at 24 h amounted to 1450 mg/kg. In data set [1], the Survival is 5 min. The molecule also registered a pKa in [5] of 7.44. In addition, in data set [6], the ED50 came out at 95 mg/kg.

Consider `COc1ccc(-c2cs/c(=N/c3ccc4oc(=O)ccc4c3)n2-c2ccc(Cl)cc2)cc1`, for which, in data set [2], the Activity amounted to 30%.

For the molecule `O=C(CCl)Nc1nc2ccc3oc(=O)ccc3c2s1`, the Activity in data set [2] came to 0%. Also, in data set [1], the Survival is 4.4 min.

`CCN1C(=O)CS/C1=N/c1ccc2oc(=O)ccc2c1`: the Activity in data set [2] is 30%.

As to `CCN1C(=O)/C(=C/c2ccc([N+](=O)[O-])cc2)S/C1=N/c1ccc2oc(=O)ccc2c1`, the Activity in data set [2] came to 30%. For the same molecule, the Survival in data set [1] came out at 4.85 min.

For the molecule `CCn1c(-c2ccc(Br)cc2)cs/c1=N/c1ccc2oc(=O)ccc2c1`, in data set [2], the Activity was determined as 30%. In data set [1], the Survival is recorded as 8.36 min.

`CCCN1C(=O)CS/C1=N/c1ccc2oc(=O)ccc2c1`: the Survival in data set [1] amounted to 5.4 min.

In the case of `COc1ccc(-c2cs/c(=N/c3ccc4oc(=O)ccc4c3)n2C2CCCCC2)cc1`, the Activity in [2] stood at 20%. For the same molecule, the Survival in data set [1] is given as 4.5 min.

Take `CCC1(c2ccccc2)C(=O)NC(=O)NC1=O` [PHENOBARBITAL]: the results for the Activity in [10], in [11] and in data set [12] were 90%, 70% and 40%, respectively. For the same molecule, the ED50 in data set [6] was determined as 16 mg/kg.

`O=C1NC(=O)C(c2ccccc2)(c2ccccc2)N1` [PHENYTOIN]: in data set [1], the Survival was 13.8 min.
